RGS4 pot: potentiators or activators of RGS4; HEK293 M3R/inducible RGS4, carbachol calcium flux Fluo4; stronger effect = lower value; B-score at 10 µM; 310,000 tested, 0.92% active;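 active = B-score of the integrated calcium signal more than 4 SD below the library mean, with starting fluorescence not abnormally high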;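 also: negative B-score means reduced calcium response which marks RGS4 activation or potentiation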
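System: HEK293 FlpIn-TREx cells, stable M3R, doxycycline-inducible RGS4. Timing: overnight RGS4 induction, 30 min dye load 37 °C, 20 min compound RT. Also added: carbachol, ECmax concentration. Measured by: Fluo4 fluorescence kinetic imaging of calcium. Evaluation: integrated calcium ratio converted to B score.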
MrgX1 ag: human MrgX1 receptor agonism, primary screen; B-score at 10 µM; AID 588627; Q96LB2; MrgX1-HEK293 cells, Fluo-4 calcium fluorescence, agonist mode; stronger effect = higher value; 310,000 tested, 0.44% active;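 active = calcium response B-score plate-corrected fluorescence ratio at least 3 library SD, with starting fluorescence B-score inside 5 SD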
Target sequence (Q96LB2 whole entry, looked up): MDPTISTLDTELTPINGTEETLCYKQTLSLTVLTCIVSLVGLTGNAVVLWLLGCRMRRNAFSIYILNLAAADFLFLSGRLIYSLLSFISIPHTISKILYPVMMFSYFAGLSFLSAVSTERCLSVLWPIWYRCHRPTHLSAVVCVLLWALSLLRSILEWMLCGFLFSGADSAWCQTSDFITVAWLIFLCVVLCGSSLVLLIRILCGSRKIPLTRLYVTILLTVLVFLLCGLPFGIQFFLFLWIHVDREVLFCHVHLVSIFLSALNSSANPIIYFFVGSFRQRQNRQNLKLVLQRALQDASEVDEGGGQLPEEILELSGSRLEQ
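Material: MrgX1-expressing HEK293 cells; input: 15,000 cells per well; doses: test compound given as first of three sequential additions; schedule: overnight plating before 1 h dye loading; technique: Fluo-4 NW calcium-flux fluorescence, kinetic read; evaluation: baseline-normalised fluorescence change ratio, B-scored; control set: plate-wise positive and negative controls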
MrgX1 PAM: human MrgX1 positive allosteric modulation, primary screen; Q96LB2; MrgX1-HEK293, Fluo-4 calcium flux, FDSS; stronger effect = higher value; B-score at 10 µM; 310,000 tested, 0.63% active; AID 588675;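 active = plate-corrected calcium response at least 3 library SD above typical, normal starting fluorescence, not activating the receptor alone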;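 also: compound read alongside a low EC10 to EC30 dose of BAM8-22 agonist; peak minus trough fluorescence over baseline measured at the second addition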
RGS4 block: human RGS4 inhibition; P49798; HEK293 M3R/RGS4 inducible, Fluo-4 calcium flux; stronger effect = higher value; triggered by carbachol at its EC20; B-score at 10 µM; 310,000 tested, 0.45% active; AID 463165;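 active = B-score, a plate-corrected calcium signal, over three deviations above library mean, with baseline fluorescence within five deviations of library mean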;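 also: RGS4 expression induced by doxycycline in cells with stable M3 receptor; B-score is computed from the integrated fluorescence ratio over baseline after carbachol; higher B-score means a larger calcium signal and so more RGS4 inhibition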
MrgX1 antagonist: antagonists of human MrgX1 receptor; Q96LB2; MRGX1-HEK293 calcium flux, Fluo-4, BAM8-22 antagonism; stronger effect = lower value; B-score at 10 µM; 310,000 tested, 1.3% active; AID 588676;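 active = calcium-response B-score plate-corrected more than 3 library SD below zero, starting fluorescence within 5 deviations, no agonist response on first addition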;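 also: peak minus trough fluorescence over baseline after final BAM8-22 challenge near maximal dose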
* = called active by the depositor; i = inactive. An excerpt weighted towards active compounds, which were near 3.5% of everything screened.

SMILES	RGS4 pot	MrgX1 ag	MrgX1 PAM	RGS4 block	MrgX1 antagonist
Cc1nn2c3ccccc3n(CCN3CCCCC3)c2nc1=O	i	i	i	i	-5.97*
COc1ccc2[nH]c(=O)c(CN(Cc3ccccc3)Cc3nnnn3CC3CCCO3)cc2c1 (centres undefined)	i	i	i	i	i
CCn1c2ccc(F)cc2c2nnc(SCCN3CCCCC3)nc21	-6.96*	i	i	i	i
CCN(CC)CCNC(=O)CCc1c(C)nc2c(c(C)nn2-c2ccc(C)c(C)c2)c1C	-7.05*	i	i	i	i
COc1cc(CNC(C)c2ccccc2)cc(Br)c1OCc1ccc(F)cc1 (centres undefined)	-8.48*	i	i	i	i
CN(C)c1ccc(/C=C/c2nc3ccccc3c(=O)n2CCO)cc1	i	32.2*	i	i	i
O=C(c1ccc(Cl)cc1)C(CN1CCCCC1)c1ccccc1 (centres undefined)	-8.33*	i	i	i	i
O=C(NNC(=S)NC(=O)c1cccs1)c1ccc(O)cc1	i	i	i	i	i
COc1cc(/C=N/NC(=O)c2cccnc2)cc2c1OCO2	i	i	i	i	i
O=C(O)c1ccccc1/C=N/Nc1nc(N2CCCCC2)nc(N2CCCCC2)n1	i	i	i	i	-6.58*
Cc1ccc2nc(Cl)c3nnnn3c2c1	i	i	8.74*	i	i
C[C@]12C=CC(=O)C=C1CC[C@@H]1C2=CC[C@]2(C)[C@@H](C(=O)CN3CCN(c4cc(N5CCCC5)nc(N5CCCC5)n4)CC3)CC[C@@H]12	i	37.8*	i	i	i
CC(Cc1cccs1)NC(=S)Nc1ccc(F)cc1 (centres undefined)	i	i	i	i	i
CCc1ccc(OCC(=O)NNC(=O)Cc2ccc(S(=O)(=O)N3CCOCC3)s2)cc1	i	i	i	i	-6.9*
Cc1c(N=C/C=C/c2ccccc2)c(=O)n(-c2ccccc2)n1C	-8.71*	i	i	i	i
Cc1c(C(=O)Oc2cc(N)n(S(C)(=O)=O)n2)cccc1[N+](=O)[O-]	i	i	6.67*	i	i
CCCN(CCC)C(=O)c1ccc2nc(-c3ccc(OC)c(OC)c3)c(-c3ccc(OC)c(OC)c3)nc2c1	i	i	i	i	i
CCC(C)(C)NC(=O)C(c1ccc(F)cc1)N(Cc1cccs1)C(=O)c1cnccn1 (centres undefined)	i	i	i	i	-5.32*
Cc1ccc(C(=O)Nc2nnc(S(=O)(=O)N3CCCCCC3)s2)cc1	i	i	i	i	i
CCOP(=O)(c1ccc(N(C)C)cc1)C(O)c1ccccc1F (centres undefined)	i	i	i	i	i
COc1cc(N=c2ssnc2Cl)c(OC)cc1Cl	i	40.2*	i	i	i
CCn1c(=O)c(C(=O)NNC(=O)c2ccccc2)c(O)c2ccccc21	i	30.2*	i	i	i
O=C(CC1C(=O)NCCN1CCCc1ccccc1)NCCc1ccccc1F (centres undefined)	i	i	i	i	i
O=C(/C=C/c1cccc([N+](=O)[O-])c1)NCc1cccnc1	i	i	i	i	i
COC(=O)c1cc2sccc2n1Cc1nc(-c2cccc(Cl)c2)oc1C	i	i	i	i	i
SMILES	RGS4 pot	MrgX1 ag	MrgX1 PAM	RGS4 block	MrgX1 antagonist
COC(=O)c1c(C)nc2ccccc2c1C(=O)O	i	i	i	i	i
Cc1ccc(S(=O)(=O)n2c(C)nc3ccccc32)cc1	i	i	i	i	i
Nc1nc(CN2CCN(Cc3ccccc3)CC2)nc(Nc2ccc3c(c2)OCCO3)n1	i	i	i	i	i
Cc1ccc(CSCCNC(=O)CN(c2cccc([N+](=O)[O-])c2)S(C)(=O)=O)cc1	i	i	9.91*	i	i
COc1cccc(O)c1CN1CCCC(C(=O)c2cccc(C(F)(F)F)c2)C1 (centres undefined)	-7.47*	i	i	i	i
CCc1nnc(NC(=O)c2cccc(C(=O)Nc3nnc(CC)s3)n2)s1	i	i	27.4*	i	i
O=C(NCc1ccco1)Nc1ccc(Br)cc1	i	i	i	i	i
Cc1ccc(O)c(C(=O)c2cc(C#N)c(=O)n(-c3nccs3)c2)c1	i	52.8*	i	i	i

High-throughput results from PubChem.
